Common to all, as to assay type: functional
One assay has as its system Staphylococcus aureus. Kind of assay: Minimal inhibitory concentration against Staphylococcus aureus. A digest of the protocol:
(§1)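 Microtiter broth dilution MIC assay. Strains: S. aureus, S. faecalis, E. coli, P. vulgaris and C. albicans were wild-type clinical isolates; S. cerevisiae ATCC 7752, A. fumigatus ATCC 28212, A. niger ATCC 16404 and M. mucedo ATCC 7941.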

Another assay relates to Enterococcus faecalis. Kind of assay: Minimal inhibitory concentration against Streptococcus faecalis. In short, it runs like this: as §1
A further assay deals with Candida albicans. Kind of assay: Minimal inhibitory concentration against Candida albicans. In short, it runs like this: as §1
The test system of another assay is Escherichia coli. In words: Minimal inhibitory concentration against Escherichia coli. In short, it runs like this:
as §1

Another assay deals with Mucor mucedo. Kind of assay: Minimal inhibitory concentration against Mucor mucedo. In short, it runs like this: as §1
The next assay has as its system Proteus vulgaris. Kind of assay: Minimal inhibitory concentration against Proteus vulgaris. In short, it runs like this: as §1
The subject of another assay is Aspergillus fumigatus. In words: Minimal inhibitory concentration against Aspergillus fumigatus. A digest of the protocol: as §1
The subject of the next assay is Saccharomyces cerevisiae. In words: Minimal inhibitory concentration against Saccharomyces cerevisiae. A digest of the protocol: as §1
In another assay the test system is Aspergillus niger. In words: Minimal inhibitory concentration against Aspergillus niger. In short, it runs like this: as §1

SMILES strings stand for the structures.

Take `CC(C)CC(=O)O[C@H](CC(=O)OCCCCCCC(F)(F)C(F)(F)C(F)(F)C(F)(F)F)C[N+](C)(C)C.[Cl-]`: the MIC was 12.5 µg/mL in the assay with Staphylococcus aureus; 6.25 µg/mL with Enterococcus faecalis; 12.5 µg/mL against Candida albicans; greater than 100 µg/mL with Escherichia coli; 50 µg/mL against Mucor mucedo; 100 µg/mL with Proteus vulgaris. Also, the values for the MIC against Aspergillus fumigatus, against Saccharomyces cerevisiae and in the assay with Aspergillus niger were 100 µg/mL, 25 µg/mL and 50 µg/mL, respectively.
On to `CCCCCCCCCCOC(=O)C[C@H](C[N+](C)(C)C)OC(=O)CC(C)C.[Cl-]`, for which the MIC is 12.5 µg/mL against Staphylococcus aureus; 6.25 µg/mL against Enterococcus faecalis; 3.12 µg/mL against Candida albicans; 50 µg/mL against Escherichia coli; 100 µg/mL against Mucor mucedo; greater than 100 µg/mL against Proteus vulgaris. The MIC against Aspergillus fumigatus worked out at 50 µg/mL; in the assay with Saccharomyces cerevisiae it was 3.12 µg/mL; against Aspergillus niger it was 25 µg/mL.
For the molecule `CCCCCCCOC(=O)C[C@H](C[N+](C)(C)C)OC(=O)CCCCCCCCCBr.[Cl-]`, the minimum inhibitory concentration (MIC) with Staphylococcus aureus came to 3.12 µg/mL; in the assay with Enterococcus faecalis, 3.12 µg/mL; in the assay on Candida albicans it was 3.12 µg/mL; with Escherichia coli, 50 µg/mL; against Mucor mucedo, 25 µg/mL; against Proteus vulgaris, 100 µg/mL. The MIC was 6.25 µg/mL in the assay with Aspergillus fumigatus, greater than 100 µg/mL in the assay on Saccharomyces cerevisiae and 6.25 µg/mL in the assay on Aspergillus niger.
Take `CC(C)CC(=O)O[C@H](CC(=O)OCCCCCCCCCCCBr)C[N+](C)(C)C.[Cl-]`: the MIC with Staphylococcus aureus stood at 12.5 µg/mL; against Enterococcus faecalis it was 6.25 µg/mL; against Candida albicans, 6.25 µg/mL; with Escherichia coli, 100 µg/mL; against Mucor mucedo, 50 µg/mL; against Proteus vulgaris, 100 µg/mL. The results for the minimal inhibitory concentration (MIC) against Aspergillus fumigatus, with Saccharomyces cerevisiae and against Aspergillus niger were 25 µg/mL, greater than 100 µg/mL and 50 µg/mL, respectively.
In the case of `CCCCCCCCCCCOC(=O)C[C@H](C[N+](C)(C)C)OC(=O)CCCCCC.[Cl-]`, the MIC with Staphylococcus aureus turned out to be 3.12 µg/mL; with Enterococcus faecalis, 1.56 µg/mL; against Candida albicans, 3.12 µg/mL; against Escherichia coli, 25 µg/mL; against Mucor mucedo it was 6.25 µg/mL; in the assay with Proteus vulgaris, 100 µg/mL. In addition, the minimum inhibitory concentration (MIC) in the assay on Aspergillus fumigatus, with Saccharomyces cerevisiae and with Aspergillus niger was 3.12 µg/mL throughout.
For `CCCCCCCCCCCC(=O)O[C@H](CC(=O)OCCC(F)(F)C(F)(F)C(F)(F)C(F)(F)C(F)(F)C(F)(F)F)C[N+](C)(C)C.[Cl-]`, the MIC against Staphylococcus aureus, against Enterococcus faecalis, in the assay on Candida albicans, in the assay with Escherichia coli, with Mucor mucedo and against Proteus vulgaris was greater than 100 µg/mL each time. For the same molecule, the MIC against Aspergillus fumigatus, in the assay on Saccharomyces cerevisiae and with Aspergillus niger was greater than 100 µg/mL in each case.
On to `CCCCCC(CCCCC)OC(=O)C[C@H](C[N+](C)(C)C)OC(=O)CC(C)C.[Cl-]`, for which the MIC against Staphylococcus aureus is 12.5 µg/mL; with Enterococcus faecalis it was 3.12 µg/mL; against Candida albicans, 25 µg/mL; against Escherichia coli, 100 µg/mL; against Mucor mucedo, 100 µg/mL; against Proteus vulgaris it was greater than 100 µg/mL. The MIC is greater than 100 µg/mL in the assay on Aspergillus fumigatus, 12.5 µg/mL in the assay with Saccharomyces cerevisiae and 50 µg/mL in the assay on Aspergillus niger.

In general, MIC refers to the lowest concentration that inhibits growth of the organism. Read a high MIC as a need for much substance.

Values taken from ChEMBL document CHEMBL1131640, “L-carnitine esters as "soft", broad-spectrum antimicrobial amphiphiles” (J Med Chem, 1998).
